{"data": "Measured values from different studies", "effect on": "cell growth or viability", "note": "Protocols differ between the studies behind these lines."}
{"SMILES": "CC1=C(O)C(=O)C=C2C1=CC=C1[C@@]2(C)CC[C@@]2(C)[C@@H]3C[C@](C)(C(=O)OCCCn4cc(C=O)c5ccccc54)CC[C@]3(C)CC[C@]12C", "cell line": "MGC-803", "method": "MTT", "time": "48 h", "quantity": "IC50", "result": "340 nM"}
{"SMILES": "Cc1cc(N(CCOS(C)(=O)=O)CCOS(C)(=O)=O)ccc1C=O", "cell line": "A498", "quantity": "IC50", "result": "0.0463 µg/mL"}
{"SMILES": "CC1=C(O)C(=O)C=C2C1=CC=C1[C@@]2(C)CC[C@@]2(C)[C@@H]3C[C@](C)(C(=O)O)CC[C@]3(C)CC[C@]12C", "cell line": "MGC-803", "method": "MTT", "time": "48 h", "quantity": "IC50", "result": "350 nM"}
{"SMILES": "Cc1cc(N(CCO)CCO)ccc1C=O", "cell line": "A498", "quantity": "IC50", "result": "> 10 µg/mL"}
{"SMILES": "C[C@H]1CN(c2ccncc2NC(=O)c2ccc(F)c(-c3c(F)cccc3F)n2)C[C@@H](N)[C@@H]1O", "cell line": "MM1.S", "method": "thymidine uptake", "time": "72 h", "quantity": "GI50", "result": "22 nM"}
{"SMILES": "N.N.[Cl][Pt][Cl]", "cell line": "MGC-803", "method": "MTT", "time": "24 h", "quantity": "IC50", "result": "29500 nM"}
{"SMILES": "N.N.[Cl][Pt][Cl]", "cell line": "SW480", "method": "MTT", "time": "48 h", "quantity": "IC50", "result": "13400 nM"}
{"SMILES": "Cc1cccc(-n2ncc(Cl)c(Cl)c2=O)c1", "cell line": "NCI-H2030", "method": "resazurin", "time": "96 h", "quantity": "IC50", "result": "270 nM"}
{"SMILES": "COc1ccc2c(c1)[nH]c1c(C)nccc12", "cell line": "PC-12", "method": "MTT", "time": "48 h", "quantity": "IC50", "result": "18000 nM"}
